Data reported in ChEMBL document CHEMBL1152963, “Synthesis and antimicrobial activity of 4-hydroxy-4-(pyridyl)alk-3-en-2-ones” (2009).
In brackets after ≈: the same amount, converted by molar mass.

How the values were obtained:
Format in all cases: functional
Staphylococcus aureus = assay: Antimicrobial activity against Staphylococcus aureus ATCC 6538 after 24 hrs by dilution susceptibility assay; settings: ATCC 6538, 24 h
How it was run: (§1)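 Broth microdilution MIC per CLSI recommendations, ATCC strains, 96-well format, no agitation; inoculum 2 × 10⁵ bacterial cells per well; incubated 24 h at 37 °C; MIC as average of 3 independent experiments.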

Escherichia coli = assay: Antimicrobial activity against Escherichia coli […] after 24 hrs by dilution susceptibility assay; how it was run: as §1
Bacillus subtilis = assay: Antimicrobial activity against Bacillus subtilis ATCC 11229 after 24 hrs by dilution susceptibility assay; settings: ATCC 11229, 24 h; how it was run: as §1

Q: What does the source list for CC(=O)/C=C(\O)c1cccnc1?
A: MIC (Staphylococcus aureus): 392 µg/mL (≈ 2400 µM); MIC (Escherichia coli): 402 µg/mL (≈ 2460 µM); MIC (Bacillus subtilis): 397 µg/mL (≈ 2430 µM)

Q: With CCC(=O)C(C)C(=O)c1ccccn1 (stereo unspecified) as the molecule, how does the MIC (Staphylococcus aureus) read?
A: 758 µg/mL (≈ 3960 µM)

Q: And the MIC (Escherichia coli)?
A: 391 µg/mL (≈ 2040 µM)

Q: And the MIC (Bacillus subtilis)?
A: 786 µg/mL (≈ 4110 µM)

Q: Which results are given for CCCCC(=O)/C=C(\O)c1ccccn1?
A: MIC (Staphylococcus aureus): 96.5 µg/mL (≈ 470 µM); MIC (Escherichia coli): 47.7 µg/mL (≈ 232 µM); MIC (Bacillus subtilis): 48.1 µg/mL (≈ 235 µM)

Q: CC(=O)/C=C(\O)c1ccccn1 was tested. Which MIC (Staphylococcus aureus) did it give?
A: 46.9 µg/mL (≈ 287 µM)

Q: And the MIC (Escherichia coli)?
A: 379 µg/mL (≈ 2320 µM)

Q: And the MIC (Bacillus subtilis)?
A: 190 µg/mL (≈ 1160 µM)

Q: CCC(=O)/C=C(\O)c1cccnc1 was tested. Which MIC (Staphylococcus aureus) did it give?
A: 380 µg/mL (≈ 2150 µM)

Q: What about the MIC (Escherichia coli) of the same molecule?
A: 379 µg/mL (≈ 2140 µM)

Q: What about the MIC (Bacillus subtilis) of the same molecule?
A: 374 µg/mL (≈ 2110 µM)

Q: What does the source list for CCCC(=O)/C=C(\O)c1ccccn1?
A: MIC (Staphylococcus aureus): 192 µg/mL (≈ 1000 µM); MIC (Escherichia coli): 97.8 µg/mL (≈ 512 µM); MIC (Bacillus subtilis): 97.2 µg/mL (≈ 509 µM)

Q: Which MIC (Staphylococcus aureus) does the source give for CCC(=O)/C=C(\O)c1ccccn1 here?
A: 23.6 µg/mL (≈ 133 µM)

Q: And the MIC (Escherichia coli)?
A: 195 µg/mL (≈ 1100 µM)

Q: And the MIC (Bacillus subtilis)?
A: 211 µg/mL (≈ 1190 µM)

Q: CCCC(=O)/C=C(\O)c1cccnc1 was tested. Which MIC (Staphylococcus aureus) did it give?
A: 193 µg/mL (≈ 1010 µM)

Q: And the MIC (Escherichia coli)?
A: 94.1 µg/mL (≈ 492 µM)

Q: And the MIC (Bacillus subtilis)?
A: 200 µg/mL (≈ 1050 µM)

Q: Which MIC (Staphylococcus aureus) does the source give for CCCCC(=O)/C=C(\O)c1cccnc1 here?
A: 95.5 µg/mL (≈ 465 µM)

Q: What about the MIC (Escherichia coli) of the same molecule?
A: 95.4 µg/mL (≈ 465 µM)

Q: What about the MIC (Bacillus subtilis) of the same molecule?
A: 95.4 µg/mL (≈ 465 µM)

Q: What does the source list for O=C(/C=C(\O)c1cccnc1)c1ccccc1?
A: MIC (Staphylococcus aureus): 95.1 µg/mL (≈ 422 µM); MIC (Escherichia coli): 95.8 µg/mL (≈ 425 µM); MIC (Bacillus subtilis): 94.6 µg/mL (≈ 420 µM)

Q: What does the source list for O=C(/C=C(\O)c1ccccn1)c1ccccc1?
A: MIC (Staphylococcus aureus): 47.4 µg/mL (≈ 210 µM); MIC (Escherichia coli): 24.1 µg/mL (≈ 107 µM); MIC (Bacillus subtilis): 24.5 µg/mL (≈ 109 µM)

Q: With CC1(C)S[C@@H]2[C@H](NC(=O)[C@H](N)c3ccccc3)C(=O)N2[C@H]1C(=O)O [AMPICILLIN] as the molecule, how does the MIC (Staphylococcus aureus) read?
A: 3.19 µg/mL (≈ 9.13 µM)

Q: What about the MIC (Escherichia coli) of the same molecule?
A: 6.99 µg/mL (≈ 20 µM)

Q: And the MIC (Bacillus subtilis)?
A: 12.5 µg/mL (≈ 35.7 µM)
